Entries after “also recorded” stand apart in the source; their conditions may differ. Values belong to the substance of their own block, whether it stands above or below them. Ends that are not written are not given here.
Experiments:
[1] = system: SLAIN2 C terminus / full-length CLIP-170; assay: GST-SLAIN2 pull-down of CLIPs and full-length CLIP-170; assay type: binding
[2] = molecular target: T1, CLIPCG1 (first CAP-Gly domain of CLIP-170) (Homo sapiens, UniProt P30622); assay: ITC of SLAIN2c with first CAP-Gly domain of CLIP-170; assay type: binding
T1 sequence (P30622 56-128): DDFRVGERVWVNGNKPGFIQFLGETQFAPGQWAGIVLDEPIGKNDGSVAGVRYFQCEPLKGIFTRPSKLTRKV

[3] = molecular target: T2, CLIPCG2 (second CAP-Gly domain of CLIP-170) (Homo sapiens, UniProt P30622); assay: ITC of SLAIN2c with second CAP-Gly domain of CLIP-170; assay type: binding
T2 sequence (P30622 210-282): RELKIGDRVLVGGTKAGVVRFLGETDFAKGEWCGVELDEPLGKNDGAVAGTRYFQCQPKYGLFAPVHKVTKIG

[4] = molecular target: T3, CLIPCG12 (both CAP-Gly domains of CLIP-170) (Homo sapiens, UniProt P30622); assay: ITC of SLAIN2c with double CAP-Gly construct of CLIP-170; assay type: binding
T3 sequence (P30622 48-300): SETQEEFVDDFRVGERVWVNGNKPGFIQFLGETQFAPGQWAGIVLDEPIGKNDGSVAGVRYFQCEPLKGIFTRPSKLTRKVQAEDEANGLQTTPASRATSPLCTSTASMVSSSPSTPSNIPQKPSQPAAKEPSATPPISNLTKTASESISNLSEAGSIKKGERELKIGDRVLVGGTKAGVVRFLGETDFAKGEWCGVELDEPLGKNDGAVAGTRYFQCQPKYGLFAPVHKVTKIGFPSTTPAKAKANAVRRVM

[5] = system: p150CG (CAP-Gly domain of dynactin large subunit p150^Glued); assay: ITC of SLAIN2c with CAP-Gly domain of p150Glued; assay type: binding, human; conditions: ITC in PBS, 25°C
SLAIN2 in 3T3 cells = assay: siRNA knockdown in mouse 3T3 cells; assay type: cell-based; conditions: siRNA 5 nM, 72 h
Summary of the method: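 Mouse Swiss 3T3 cells were cultured in 45% DME, 45% Ham's F10 and 10% FCS. Cells were blocked in interphase with 2 mM thymidine, added 1 d after transfection, for 2 d.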

Substance: GFP–CLIP-115: full-length rat CLIP-115 [reference compound]
association with SLAIN2 C terminus [1]: associated with the SLAIN2 C terminus

Substance: GSMKDDSWKDGCY-OH [SLAIN2c]
Kd (in words) ([2]; ITC): micromolar range
Kd (in words) ([3]; ITC): micromolar range
Kd (in words) [4]: comparable
binding by ITC (in words) [5]: only very weak binding; also recorded: more weakly than the two CAP-Gly domains of CLIP-170

Substance: SLAIN2 siRNA#2: siRNA target sequence 5′-CUCUAUAGAUAGUGAGUUA-3′ (chemistry not given here)
depletion of SLAIN2 (SLAIN2 in 3T3 cells): efficiently deplete SLAIN2

binding by ITC (in words) ([2]; ITC in PBS, 25°C): abrogates binding
binding by ITC (in words) ([3]; ITC in PBS, 25°C): abrogates binding
Substance: SLAIN2c-W576A (GSMKDDSAKDGCY)

Source: article PMC3115796 (The Journal of Cell Biology, 2011)
